Values belong to the molecule of their own block, whether it stands above or below them.
Legend:
[1] = molecular target: T1, Protein deacetylase HDAC6 (Homo sapiens) (UniProt Q9UBN7); assay: Inhibition of HDAC6 in human HeLa-S3 cell lysates assessed as remaining activity at 5 uM preincubated for 15 mins followed by HDAC-Glo substrate addition measured after 30 to 40 mins by […] relative to control
T1 sequence (whole entry): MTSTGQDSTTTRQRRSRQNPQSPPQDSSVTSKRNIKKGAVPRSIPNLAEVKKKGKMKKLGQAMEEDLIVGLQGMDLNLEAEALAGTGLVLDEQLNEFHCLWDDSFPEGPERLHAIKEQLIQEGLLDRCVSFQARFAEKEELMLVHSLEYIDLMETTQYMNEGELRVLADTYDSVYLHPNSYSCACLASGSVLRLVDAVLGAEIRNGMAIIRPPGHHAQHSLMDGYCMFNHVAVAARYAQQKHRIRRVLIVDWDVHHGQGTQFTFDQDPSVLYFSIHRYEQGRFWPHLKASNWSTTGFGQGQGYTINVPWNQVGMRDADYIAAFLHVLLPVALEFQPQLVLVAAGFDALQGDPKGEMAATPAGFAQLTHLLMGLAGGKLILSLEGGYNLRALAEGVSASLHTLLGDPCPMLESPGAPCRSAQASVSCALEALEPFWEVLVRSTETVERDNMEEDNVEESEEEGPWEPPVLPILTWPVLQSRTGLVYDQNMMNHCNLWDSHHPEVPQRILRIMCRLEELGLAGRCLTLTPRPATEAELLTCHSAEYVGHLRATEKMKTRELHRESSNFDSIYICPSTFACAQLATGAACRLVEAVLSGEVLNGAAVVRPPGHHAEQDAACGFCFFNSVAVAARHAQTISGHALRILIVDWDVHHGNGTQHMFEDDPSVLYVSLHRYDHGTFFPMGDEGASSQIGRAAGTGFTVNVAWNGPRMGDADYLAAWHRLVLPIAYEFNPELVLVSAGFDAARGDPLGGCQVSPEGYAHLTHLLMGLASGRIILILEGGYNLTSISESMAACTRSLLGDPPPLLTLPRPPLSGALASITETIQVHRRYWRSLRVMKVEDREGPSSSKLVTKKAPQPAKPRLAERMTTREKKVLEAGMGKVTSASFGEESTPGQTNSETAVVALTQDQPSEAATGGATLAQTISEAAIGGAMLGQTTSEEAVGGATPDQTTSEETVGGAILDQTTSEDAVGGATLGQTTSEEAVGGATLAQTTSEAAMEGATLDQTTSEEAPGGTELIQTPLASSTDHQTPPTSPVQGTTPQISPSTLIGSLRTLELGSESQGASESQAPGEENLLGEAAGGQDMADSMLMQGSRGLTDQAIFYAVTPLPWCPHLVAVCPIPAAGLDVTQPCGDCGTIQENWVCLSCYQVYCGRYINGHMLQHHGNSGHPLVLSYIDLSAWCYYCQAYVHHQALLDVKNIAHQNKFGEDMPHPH
Summary of the method: (§1)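 HDAC6 captured on an anti-HDAC6 antibody-coated plate (2 μg/mL, pH 9.4 carbonate buffer, milk-blocked). HeLa-S3 lysate loaded at 1 mg/mL, 1 h at 4 °C, then washed. 15 min RT preincubation with inhibitor in DMSO; HDAC-Glo reagent added, luminescence read at 30-40 min. Concentrations are final. Background = no-antibody well; values are % activity versus DMSO control.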

[2] = molecular target: Histone deacetylase 2 (Homo sapiens) (UniProt Q92769); assay: Inhibition of HDAC2 in human HeLa-S3 cell lysates assessed as remaining activity at 8 x 10^-6 M preincubated for 15 mins followed by HDAC-Glo substrate addition measured after 30 to 40 mins by […] relative to control
Histone deacetylase 2 (Homo sapiens), sequence (Q92769 whole entry, canonical isoform): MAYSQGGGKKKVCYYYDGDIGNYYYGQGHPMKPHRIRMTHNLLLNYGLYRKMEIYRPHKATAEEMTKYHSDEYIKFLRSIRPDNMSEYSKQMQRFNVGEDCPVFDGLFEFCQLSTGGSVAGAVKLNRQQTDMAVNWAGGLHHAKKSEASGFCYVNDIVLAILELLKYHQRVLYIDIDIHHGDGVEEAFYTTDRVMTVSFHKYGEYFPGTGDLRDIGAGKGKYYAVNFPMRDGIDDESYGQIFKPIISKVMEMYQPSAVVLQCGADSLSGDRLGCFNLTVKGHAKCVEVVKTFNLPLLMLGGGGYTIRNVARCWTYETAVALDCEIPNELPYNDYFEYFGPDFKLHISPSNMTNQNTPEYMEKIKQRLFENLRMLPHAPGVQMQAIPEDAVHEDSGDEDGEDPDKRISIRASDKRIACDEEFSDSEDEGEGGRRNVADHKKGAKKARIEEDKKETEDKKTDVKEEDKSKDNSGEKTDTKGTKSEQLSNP
Summary of the method: (§2)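 Same antibody-capture format as the other class I isoforms. HeLa-S3 lysate added at 100 μg/mL for HDAC1 and HDAC2, 1 h at 4 °C, then washed. Inhibitor in DMSO preincubated 15 min at RT; HDAC-Glo reagent added and luminescence read after 30-40 min. Concentrations are final. Signal corrected against a well without antibody; activity expressed as % of DMSO control.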

[3] = molecular target: Histone deacetylase 1 (Homo sapiens) (UniProt Q13547); assay: Inhibition of HDAC1 in human HeLa-S3 cell lysates assessed as remaining activity at […] preincubated for 15 mins followed by HDAC-Glo substrate addition measured after 30 to 40 mins by […] relative to control
Histone deacetylase 1 (Homo sapiens), sequence (Q13547 whole entry): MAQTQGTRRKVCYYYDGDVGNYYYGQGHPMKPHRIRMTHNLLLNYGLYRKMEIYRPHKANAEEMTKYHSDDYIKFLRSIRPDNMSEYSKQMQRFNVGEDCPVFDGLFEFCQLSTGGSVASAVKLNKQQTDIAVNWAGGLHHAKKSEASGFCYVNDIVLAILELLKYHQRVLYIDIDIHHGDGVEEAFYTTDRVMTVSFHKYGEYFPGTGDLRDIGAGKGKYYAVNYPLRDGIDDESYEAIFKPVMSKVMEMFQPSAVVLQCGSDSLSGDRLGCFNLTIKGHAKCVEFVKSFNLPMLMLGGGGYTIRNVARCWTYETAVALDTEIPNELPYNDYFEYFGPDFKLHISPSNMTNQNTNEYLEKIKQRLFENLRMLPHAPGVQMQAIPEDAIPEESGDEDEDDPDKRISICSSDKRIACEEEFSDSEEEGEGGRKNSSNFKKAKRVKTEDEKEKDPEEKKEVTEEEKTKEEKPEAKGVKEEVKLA

[4] = molecular target: Histone deacetylase 2 (Homo sapiens) (UniProt Q92769); assay: Inhibition of HDAC2 in human HeLa-S3 cell lysates assessed as remaining activity at 1 x 10^-6 M preincubated for 15 mins followed by HDAC-Glo substrate addition measured after 30 to 40 mins by […] relative to control; summary of the method: as §2
[5] = molecular target: Histone deacetylase 3 (Homo sapiens) (UniProt O15379); assay: Inhibition of HDAC3 in human HeLa-S3 cell lysates assessed as remaining activity at 1.6 x 10^-5 M preincubated for 15 mins followed by HDAC-Glo substrate addition measured after 30 to 40 mins by […] relative to control
Histone deacetylase 3 (Homo sapiens), sequence (O15379 whole entry): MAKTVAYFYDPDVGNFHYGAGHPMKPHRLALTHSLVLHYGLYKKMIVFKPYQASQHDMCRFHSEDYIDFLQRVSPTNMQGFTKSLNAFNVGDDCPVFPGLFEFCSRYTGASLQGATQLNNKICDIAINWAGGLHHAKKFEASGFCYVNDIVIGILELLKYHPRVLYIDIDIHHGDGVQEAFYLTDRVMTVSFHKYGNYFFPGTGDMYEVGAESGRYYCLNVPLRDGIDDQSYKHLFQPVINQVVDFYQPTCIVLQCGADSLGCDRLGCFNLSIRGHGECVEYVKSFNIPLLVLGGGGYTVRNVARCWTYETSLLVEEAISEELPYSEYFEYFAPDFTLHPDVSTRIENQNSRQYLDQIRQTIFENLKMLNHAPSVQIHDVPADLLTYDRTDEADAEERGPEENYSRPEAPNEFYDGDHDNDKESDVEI
Summary of the method: (§3)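 Antibody-capture (ELISA-type) assay: HDAC antibody coated in carbonate/bicarbonate buffer pH 9.4, wells blocked with 5% milk in TBST. HeLa-S3 lysate added at 1 mg/mL for HDAC3, 1 h at 4 °C, then washed. Inhibitor in DMSO preincubated 15 min at RT in HDAC-Glo buffer. HDAC-Glo reagent added, luminescence read after 30-40 min. Concentrations are final. Background = no-antibody well; activity given as % of DMSO control.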

[6] = molecular target: Histone deacetylase 3 (Homo sapiens) (UniProt O15379); assay: Inhibition of HDAC3 in human HeLa-S3 cell lysates assessed as remaining activity at 4 x 10^-6 M preincubated for 15 mins followed by HDAC-Glo substrate addition measured after 30 to 40 mins by fluorimetric method relative to control; summary of the method: as §3
[7] = molecular target: Histone deacetylase (Homo sapiens) (UniProt Q13547+O15379+Q9UBN7+Q92769+Q9UQL6+Q8WUI4+Q9BY41+Q96DB2+P56524+Q9UKV0+Q969S8); assay: Inhibition of HDAC in human HeLa-S3 cell lysates assessed as residual activity at 1.2 x 10^-5 M preincubated for 15 mins followed by HDAC-Glo substrate addition measured after 35 mins by […] relative to control; format: protein assay
[8] = molecular target: Histone deacetylase 1 (Homo sapiens) (UniProt Q13547); assay: Inhibition of HDAC1 in human HeLa-S3 cell lysates assessed as remaining activity at 1.25 uM preincubated for 15 mins followed by HDAC-Glo substrate addition measured after 30 to 40 mins by […] relative to control
Summary of the method: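 HDAC1 was captured from HeLa-S3 lysate (100 μg/mL) onto wells precoated with anti-HDAC1 antibody (10 μg/mL, carbonate buffer pH 9.4) and milk-blocked, 1 h at 4 °C, then washed. Inhibitor in DMSO was added in HDAC-Glo buffer for 15 min at room temperature. HDAC-Glo reagent was added and luminescence read after 30-40 min. Concentrations are final. No-antibody background subtracted; % of DMSO control.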

[9] = molecular target: T1, Protein deacetylase HDAC6 (Homo sapiens); assay: Inhibition of HDAC6 in human HeLa-S3 cell lysates assessed as remaining activity at 1.25 uM preincubated for 15 mins followed by HDAC-Glo substrate addition measured after 30 to 40 mins by […] relative to control; summary of the method: as §1

Activity [1]: 2.9%
Compound: O=C(CCC(CCCC(=O)Nc1ccccc1)Cc1ccccc1)NO (racemic)

Activity [2]: 34%
Activity [3]: 91%
Activity [4]: 86%
Activity [5]: 17%
Activity [6]: 64%
Activity [7]: 53%
Compound: CCC(CCCC(=O)Nc1ccccc1)CCC(=O)NO (centres undefined)

Activity [8]: 97%
Activity [9]: 21%
Compound: CCCCCCC(CCCC(=O)Nc1ccccc1)CCC(=O)NO (centres undefined)

Source: ChEMBL document CHEMBL4251567 (Eur J Med Chem, 2018)
